Laboratory results as given in ChEMBL document CHEMBL4334541, “Nicotinamide Phosphoribosyltransferase (NAMPT) Is a New Target of Antitumor Agent Chidamide” (ACS Med Chem Lett, 2020).
The source made the active and inactive calls. The calls are words filed in the database; no cut-off is given here.

Experiments:
[1] = target: T1, Nicotinamide phosphoribosyltransferase (Homo sapiens, UniProt P43490); assay: Inhibition of human NAMPT using NAM and PRPP as substrates incubated for 90 mins in presence of NMNAT by fluorometric method
Target sequence in this assay (P43490 whole entry): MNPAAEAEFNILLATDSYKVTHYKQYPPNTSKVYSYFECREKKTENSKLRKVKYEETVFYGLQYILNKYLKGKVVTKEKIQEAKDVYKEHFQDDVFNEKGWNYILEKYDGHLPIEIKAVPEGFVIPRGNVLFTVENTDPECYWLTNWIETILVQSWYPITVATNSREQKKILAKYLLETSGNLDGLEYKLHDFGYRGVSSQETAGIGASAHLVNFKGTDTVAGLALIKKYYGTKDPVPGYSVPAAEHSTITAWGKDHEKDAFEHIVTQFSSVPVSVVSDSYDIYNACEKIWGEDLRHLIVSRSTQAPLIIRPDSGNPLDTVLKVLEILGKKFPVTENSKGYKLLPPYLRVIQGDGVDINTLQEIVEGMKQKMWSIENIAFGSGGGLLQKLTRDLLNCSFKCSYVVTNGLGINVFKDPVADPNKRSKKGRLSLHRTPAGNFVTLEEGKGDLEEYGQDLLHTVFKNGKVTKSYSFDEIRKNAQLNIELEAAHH

HCT-116 [2] = assay: Antiproliferative activity against human HCT116 cells assessed as reduction in cell viability after 72 hrs by CCK8 assay; format: functional, cell-based; conditions: HCT-116, 72 h
K562 [3] = assay: Antiproliferative activity against human K562 cells assessed as reduction in cell viability after 72 hrs by CCK8 assay; format: functional, cell-based; conditions: K562, 72 h
HL-60 [4] = assay: Antiproliferative activity against human HL60 cells assessed as reduction in cell viability after 72 hrs by CCK8 assay; format: functional, cell-based; conditions: HL-60, 72 h
HEL [5] = assay: Antiproliferative activity against human HEL cells assessed as reduction in cell viability after 72 hrs by CCK8 assay; format: functional, cell-based
HCT-116 [6] = assay: Antiproliferative activity against human HCT116 cells NAMPT deficient assessed as reduction in cell viability after 72 hrs by CCK8 assay; format: functional, cell-based; conditions: HCT-116, 72 h
Procedure, shortened: (§1)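 NAMPT-deficient cells were generated by siRNA knockdown of NAMPT before cytotoxicity testing.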

K562 [7] = assay: Antiproliferative activity against human K562 cells NAMPT deficient assessed as reduction in cell viability after 72 hrs by CCK8 assay; format: functional, cell-based; conditions: K562, 72 h; procedure, shortened: as §1
HL-60 [8] = assay: Antiproliferative activity against human HL60 cells NAMPT deficient assessed as reduction in cell viability after 72 hrs by CCK8 assay; format: functional, cell-based; conditions: HL-60, 72 h; procedure, shortened: as §1
HEL [9] = assay: Antiproliferative activity against human HEL cells NAMPT deficient assessed as reduction in cell viability after 72 hrs by CCK8 assay; format: functional, cell-based; procedure, shortened: as §1
[10] = target: T1, Nicotinamide phosphoribosyltransferase; assay: Inhibition of NAMPT in human HCT116 cells assessed as decrease in cellular NAD+ level after 24 hrs by MTT assay; format: cell-based
Procedure, shortened: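 Relative cellular NAD+ level in HCT116 cells after 24 h exposure to a range of compound concentrations, compared qualitatively with an untreated control.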
Target sequence in this assay (P43490 whole entry, looked up): as the sequence (P43490 whole entry) above

[11] = target: T1, Nicotinamide phosphoribosyltransferase; assay: Inhibition of NAMPT in human HCT116 cells assessed as decrease in cellular NAD+ level after 24 hrs in presence of NA by MTT assay; format: cell-based
Procedure, shortened: (§2)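 Rescue test in HCT116, K562, HL60 and HEL cells, with NA supplemented at 4 μM alongside compound treatment.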
Target sequence in this assay (P43490 whole entry, looked up): as the sequence (P43490 whole entry) above

[12] = target: T1, Nicotinamide phosphoribosyltransferase; assay: Inhibition of NAMPT in human HCT116 cells assessed as decrease in cellular NAD+ level after 24 hrs in presence of NMN by MTT assay; format: cell-based
Procedure, shortened: (§3)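 Rescue test in HCT116, K562, HL60 and HEL cells, with NMN supplemented at 10 μM alongside compound treatment.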
Target sequence in this assay (P43490 whole entry, looked up): as the sequence (P43490 whole entry) above

[13] = target: T1, Nicotinamide phosphoribosyltransferase; assay: Inhibition of NAMPT in human K562 cells assessed as decrease in cellular NAD+ level after 24 hrs in presence of NA by MTT assay; format: cell-based; procedure, shortened: as §2
Target sequence in this assay (P43490 whole entry, looked up): as the sequence (P43490 whole entry) above

[14] = target: T1, Nicotinamide phosphoribosyltransferase; assay: Inhibition of NAMPT in human K562 cells assessed as decrease in cellular NAD+ level after 24 hrs in presence of NMN by MTT assay; format: cell-based; procedure, shortened: as §3
Target sequence in this assay (P43490 whole entry, looked up): as the sequence (P43490 whole entry) above

[15] = target: T1, Nicotinamide phosphoribosyltransferase; assay: Inhibition of NAMPT in human HL60 cells assessed as decrease in cellular NAD+ level after 24 hrs in presence of NA by MTT assay; format: cell-based; procedure, shortened: as §2
Target sequence in this assay (P43490 whole entry, looked up): as the sequence (P43490 whole entry) above

[16] = target: T1, Nicotinamide phosphoribosyltransferase; assay: Inhibition of NAMPT in human HL60 cells assessed as decrease in cellular NAD+ level after 24 hrs in presence of NMN by MTT assay; format: cell-based; procedure, shortened: as §3
[17] = target: T1, Nicotinamide phosphoribosyltransferase; assay: Inhibition of NAMPT in human HEL cells assessed as decrease in cellular NAD+ level after 24 hrs in presence of NA by MTT assay; format: cell-based; procedure, shortened: as §2
[18] = target: T1, Nicotinamide phosphoribosyltransferase; assay: Inhibition of NAMPT in human HEL cells assessed as decrease in cellular NAD+ level after 24 hrs in presence of NMN by MTT assay; format: cell-based; procedure, shortened: as §3

SMILES: Nc1cc(F)ccc1NC(=O)c1ccc(CNC(=O)/C=C/c2cccnc2)cc1 [TUCIDINOSTAT]
- IC50 [1]: 2100 nM
- IC50 (HCT-116 [2]): 340 nM
- IC50 (K562 [3]): 320 nM
- IC50 (HL-60 [4]): 2.2 nM
- IC50 (HEL [5]): 13 nM
- IC50 (HCT-116 [6]): > 20000 nM
- IC50 (K562 [7]): 2400 nM
- IC50 (HL-60 [8]): 3200 nM
- IC50 (HEL [9]): 1800 nM
- inhibition [10]: Active
- inhibition [11]: inactive
- inhibition [12]: inactive
- inhibition [13]: inactive
- inhibition [14]: inactive
- inhibition [15]: inactive
- inhibition [16]: inactive
- inhibition [17]: inactive
- inhibition [18]: inactive
